For one data set, the system named is Hepatocyte. Description: Cytotoxicity against mouse primary hepatocytes assessed as fold change in capase3/7 activity by Caspase-Glo 3/7 assay relative to DMSO. Type of data set: cell-based.
A further data set has as its system HEK293. Kind of data set: Cytotoxicity against HEK293 cells assessed as fold change in capase3/7 activity by Caspase-Glo 3/7 assay relative to DMSO. Type of data set: cell-based. The note with it: human.
Another data set deals with CYP2D6 (Homo sapiens, UniProt P10635). Description: Inhibition of human microsomal CYP2D6 at 10 uM after 3 mins by single quad LC/MS analysis. Type of data set: ADME. The note with it: microsomes.
A further data set concerns the target CYP2C9 (Homo sapiens, UniProt P11712). Description: Inhibition of human microsomal CYP2C9 at 10 uM after 10 mins by single quad LC/MS analysis. Type of data set: ADME. The note with it: microsomes.
For another data set, the target named is CYP3A4 (Homo sapiens, UniProt P08684). Description: Inhibition of human microsomal CYP3A4 at 10 uM after 3 mins by single quad LC/MS analysis. The note with it: microsomes. Format: ADME.
The nature of data set [1]: Drug metabolism in human microsomes at 4 uM after 30 mins by single quad LC/MS analysis. Type of data set: ADME, Microsome. The note with it: read-out: Drug metabolism.
Data set [2] is described as follows: Drug metabolism in mouse microsomes at 4 uM after 30 mins by single quad LC/MS analysis. Format: ADME, Microsome. The note with it: read-out: Drug metabolism.
The nature of data set [3]: Suppression of glucose stimulated insulin secretion in mouse pancreatic islet at 200 uM incubated for 24 hrs followed by glucose stimulation for 20 mins by HTRF assay relative to control.
Data set [4] is described as follows: Suppression of high glucose stimulated insulin secretion in mouse pancreatic islets at 200 uM treated for 24 hrs followed by glucose stimulation for 20 mins by HTRF assay relative to control. Format: ADME, cell-based. The note with it: pancreatic islet. The gist of the method:
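Mouse islet screening assay in high-glucose (20 mM) medium with compounds at 200 µM. Insulin secretion is expressed as fold change relative to vehicle. Mean of n = 4 experiments with SEM; significance by Student's t-test, p ≤ 0.05.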

The nature of data set [5]: Effect on insulin content in glucose-stimulated mouse pancreatic islet at 200 uM incubated for 24 hrs followed by glucose stimulation for 20 mins by HTRF assay. Type of data set: ADME, cell-based. The method, boiled down: (§1)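 Mouse islets treated with compounds at 200 µM. Insulin secretion was then measured under low- and high-glucose GSIS conditions and under KCl stimulation, and intracellular insulin content was measured. Mean of n = 4-5 experiments with SEM.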

Data set [6] is described as follows: Effect on insulin content in KCl-stimulated mouse pancreatic islet at 200 uM incubated for 24 hrs followed by KCl stimulation for 20 mins by HTRF assay. Format: ADME, cell-based. The gist of the method:
as §1

Data set [7] in a line: Suppression of KCl-stimulated insulin secretion in mouse pancreatic islet at 200 uM incubated for 24 hrs followed by KCl stimulation for 20 mins by HTRF assay. Type of data set: ADME, cell-based. The method, boiled down:
as §1

Data set [8] is described as follows: Suppression of glucose-stimulated insulin secretion in mouse pancreatic islet at 200 uM incubated for 24 hrs followed by glucose stimulation for 20 mins by HTRF assay. Type of data set: ADME, cell-based. The method, boiled down: as §1
Data set [9] is described as follows: Passive permeability in MDCK cells. The note with it: dog. Format: ADME, cell-based, Canis lupus familiaris.

Sequence of CYP2D6 (P10635 whole entry): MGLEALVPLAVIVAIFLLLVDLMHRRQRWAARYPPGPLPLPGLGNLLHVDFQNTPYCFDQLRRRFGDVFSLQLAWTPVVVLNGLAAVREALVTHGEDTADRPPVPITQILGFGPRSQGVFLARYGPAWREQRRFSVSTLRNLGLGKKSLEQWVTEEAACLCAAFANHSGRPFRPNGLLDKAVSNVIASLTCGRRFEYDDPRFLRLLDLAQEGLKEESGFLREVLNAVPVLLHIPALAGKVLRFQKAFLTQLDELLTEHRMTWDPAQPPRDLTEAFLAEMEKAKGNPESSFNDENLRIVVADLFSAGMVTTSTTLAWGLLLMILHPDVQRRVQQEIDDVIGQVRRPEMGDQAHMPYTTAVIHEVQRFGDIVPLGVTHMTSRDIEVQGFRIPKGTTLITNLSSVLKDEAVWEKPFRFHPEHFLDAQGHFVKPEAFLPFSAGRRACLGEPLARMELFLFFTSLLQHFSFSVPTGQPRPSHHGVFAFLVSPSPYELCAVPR
Sequence of CYP2C9 (P11712 whole entry): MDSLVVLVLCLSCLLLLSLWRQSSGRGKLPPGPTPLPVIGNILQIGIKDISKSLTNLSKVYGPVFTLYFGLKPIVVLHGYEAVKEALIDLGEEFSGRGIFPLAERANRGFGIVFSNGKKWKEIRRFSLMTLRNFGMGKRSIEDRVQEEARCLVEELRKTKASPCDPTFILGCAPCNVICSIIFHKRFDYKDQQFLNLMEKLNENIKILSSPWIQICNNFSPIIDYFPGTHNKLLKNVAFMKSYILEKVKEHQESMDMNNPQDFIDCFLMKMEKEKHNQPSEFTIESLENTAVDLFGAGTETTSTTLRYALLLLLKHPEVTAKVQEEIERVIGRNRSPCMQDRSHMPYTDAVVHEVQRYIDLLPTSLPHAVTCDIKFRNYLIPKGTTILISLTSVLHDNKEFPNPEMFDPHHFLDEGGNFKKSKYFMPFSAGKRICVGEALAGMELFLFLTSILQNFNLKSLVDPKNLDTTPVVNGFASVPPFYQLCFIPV
Sequence of CYP3A4 (P08684 whole entry): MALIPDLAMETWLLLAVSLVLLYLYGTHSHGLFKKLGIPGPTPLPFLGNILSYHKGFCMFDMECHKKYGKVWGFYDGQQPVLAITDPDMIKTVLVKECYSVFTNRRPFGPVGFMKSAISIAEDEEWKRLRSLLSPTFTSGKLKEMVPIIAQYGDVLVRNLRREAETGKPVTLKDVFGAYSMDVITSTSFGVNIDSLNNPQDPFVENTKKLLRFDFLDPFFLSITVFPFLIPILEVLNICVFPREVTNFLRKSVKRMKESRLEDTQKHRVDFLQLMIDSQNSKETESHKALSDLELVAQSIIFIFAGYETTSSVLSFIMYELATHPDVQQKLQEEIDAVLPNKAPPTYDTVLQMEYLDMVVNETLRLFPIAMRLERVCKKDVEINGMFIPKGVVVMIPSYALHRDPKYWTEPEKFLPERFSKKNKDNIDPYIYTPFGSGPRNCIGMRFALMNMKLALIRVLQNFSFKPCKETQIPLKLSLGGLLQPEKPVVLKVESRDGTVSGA

Turning to `Cc1oc(CCC(=O)O)c(C(=O)O)c1C`, the “fold change (FC)” value with Hepatocyte is 2; in the data set with HEK293, 0.8 to 1.
With `CCC(=O)c1oc(CCC(=O)O)c(C(=O)O)c1C`, the inhibition at 0.05 h, 10 µM is 11% against CYP2D6 and 3% at CYP3A4. Moreover, the “fold change (FC)” value with Hepatocyte is 1.1; in the data set with HEK293, 1 to 1.1. In addition, on CYP2C9, the inhibition at 10 min, 10 µM amounted to 10%.
Turning to `CCCc1oc(CCC(=O)O)cc1C`, the inhibition at 0.05 h, 10 µM against CYP2D6 came to 0%; on CYP3A4, 3%. In addition, the metabolised at 0.5 h, 4 µM in [1] was 0%; in data set [2] it was 20%. The “fold change (FC)” value with Hepatocyte was 0.7; with HEK293, 0.9 to 1. The compound further had an inhibition at 10 min, 10 µM against CYP2C9 of 9%.
Consider `CCCc1oc(CCC)c(C(=O)O)c1C`, for which the inhibition at 0.05 h, 10 µM on CYP2D6 came to 5%; on CYP3A4, 13%. In addition, the results for the metabolised at 0.5 h, 4 µM in [1] and in [2] were 21% and 51%, respectively. In addition, the “fold change (FC)” value was 1.4 in the data set with Hepatocyte and 1 to 2 with HEK293. On CYP2C9, the inhibition at 10 min, 10 µM came out at 18%.
Regarding `CCC(=O)c1oc(CCC(=O)OC)c(C(=O)OC)c1C`, the “fold change (FC)” value with Hepatocyte is 1.5; in the data set on HEK293, 1 to 1.1.
Regarding `COC(=O)CCc1oc2c(c1C(=O)OC)CCCC2`, the values for the inhibition at 0.05 h, 10 µM at CYP2D6 and on CYP3A4 were 20% and 48%, respectively. Also, the metabolised at 0.5 h, 4 µM in data set [1] came out at 16%; in data set [2], 76%. Further, the Activity result in data set [3] and in data set [4] was “Toxic” throughout. In addition, the “fold change (FC)” value in the data set on Hepatocyte is 0.4; in the data set on HEK293, 1 to 1.1. On CYP2C9, the inhibition at 10 min, 10 µM is 2%.
As to `CCCc1oc(CCCO)c(C(=O)O)c1C`, the inhibition at 0.05 h, 10 µM against CYP2D6 and against CYP3A4 was 2% in each case. Further, the metabolised at 0.5 h, 4 µM in data set [1] stood at 10%; in [2], 9%. In addition, the Activity entry in [3] and in data set [4] was “Non-Toxic” throughout. Moreover, the “fold change (FC)” value in the data set on Hepatocyte is listed as 0.6; with HEK293 it was 1. This compound yielded an inhibition at 10 min, 10 µM against CYP2C9 of 3%.
For `CCC[C@H]1C[C@H](C(=O)OC)[C@@H](CCC(=O)OC)O1`, the “fold change (FC)” value was 1.3 in the data set with Hepatocyte and 1 to 1.1 in the data set on HEK293.
For `CCCCCc1oc(CCC(=O)OC)c(C(=O)OC)c1C`, the inhibition at 0.05 h, 10 µM on CYP2D6 was 28%; on CYP3A4, 59%. Moreover, the results for the metabolised at 0.5 h, 4 µM in [1] and in data set [2] were 49% and 60%, respectively. Also, the Activity result in data set [3] and in data set [4] was “Non-Toxic” throughout. Moreover, the fold change (FC) with Hepatocyte and with HEK293 was 1 to 1.2 in each case. In addition, the inhibition at 10 min, 10 µM at CYP2C9 turned out to be 27%.
For `CCc1oc(CCC(=O)OC)c(C(=O)OC)c1CC`, the Activity result in [5], in [6], in [7], in data set [4] and in data set [8] was “Toxic” each time. Besides, the fold change (FC) with Hepatocyte and in the data set with HEK293 was 0.9 to 1 in each case.
`CCc1oc(CCC(=O)O)c(C(=O)O)c1CC`: the permeability entry in [9] is on record as “Impermeable”. In addition, the figures for the inhibition at 0.05 h, 10 µM at CYP2D6 and on CYP3A4 were 3% and 0%, respectively. The metabolised at 0.5 h, 4 µM in data set [1] was 0%; in [2] it was 21%. The entries for the “fold change (FC)” value with Hepatocyte and with HEK293 were 1.1 and 1, respectively. The inhibition at 10 min, 10 µM against CYP2C9 was 17%. Moreover, the Activity result in data set [4] is listed as “Non-Toxic”.
With `CCCC1(O)OC(O)(CCC(=O)OC)C(C(=O)OC)=C1C` (centres undefined), the Activity entry in data set [3] and in [4] was “Non-Toxic” each time. Besides, the “fold change (FC)” value was 0.3 in the data set on Hepatocyte and 0.9 to 1 with HEK293.
In the case of `CCCC1(O)OC(O)(CCC(=O)O)C(C(=O)O)=C1C` (centres undefined), the Activity result in data set [5], in [6], in data set [3], in data set [7], in data set [4] and in [8] was “Non-Toxic” each time. Also, the “fold change (FC)” value with Hepatocyte is 0.9; in the data set with HEK293, 1 to 1.1.
Consider `CCCc1oc(CCCO)c(C(=O)OC)c1C`, for which the inhibition at 0.05 h, 10 µM against CYP2D6 and at CYP3A4 was 0% each time. The metabolised at 0.5 h, 4 µM in data set [1] and in data set [2] was 100% throughout. Also, the entries for the “fold change (FC)” value with Hepatocyte and with HEK293 were 0.6 and 1 to 1.1, respectively. For the same compound, the inhibition at 10 min, 10 µM on CYP2C9 was found to be 0%.
On to `Cc1c(CCOCc2ccccc2)oc(CCC(=O)O)c1C(=O)O`, for which the entries for the “fold change (FC)” value with Hepatocyte and in the data set with HEK293 were 1.4 and 1.1, respectively.
With `CCCc1oc(C(=O)O)c(C)c1C`, the inhibition at 0.05 h, 10 µM against CYP2D6 and against CYP3A4 was 0% throughout. Also, the metabolised at 0.5 h, 4 µM turned out to be 20% in [1] and 0% in data set [2]. The “fold change (FC)” value with Hepatocyte is 2.2; in the data set on HEK293, 1 to 1.2. Besides, the inhibition at 10 min, 10 µM at CYP2C9 was 0%.
For the compound `CCCCCc1oc(CCC(=O)O)c(C(=O)O)c1C`, the inhibition at 0.05 h, 10 µM on CYP2D6 and on CYP3A4 was 3% each time. For the same compound, the metabolised at 0.5 h, 4 µM in data set [1] is 5%; in data set [2] it was 7%. The Activity result in data set [3] and in [4] was “Toxic” each time. The fold change (FC) in the data set with Hepatocyte is 1.2 to 1.5; with HEK293, 1. This compound had an inhibition at 10 min, 10 µM at CYP2C9 of 9%.
As for `CCCc1oc(CCC(=O)OC)c(C(=O)OC)c1CCC`, the fold change (FC) in the data set with Hepatocyte fell in the range of 0.8 to 0.9; with HEK293 it was 1 to 1.1.
In the case of `CCCc1oc(CCC(=O)O)c(C(=O)O)c1CCC`, the inhibition at 0.05 h, 10 µM at CYP2D6 and on CYP3A4 was 0% in each case. In addition, the metabolised at 0.5 h, 4 µM stood at 3% in data set [1] and 7% in [2]. In addition, the figures for the fold change (FC) in the data set on Hepatocyte and in the data set with HEK293 were 1.6 to 1.8 and 1, respectively. In addition, at CYP2C9, the inhibition at 10 min, 10 µM came to 0%. For the same compound, in data set [4], the Activity entry was “Toxic”.
For `CCC[C@H]1C[C@H](C(=O)O)[C@@H](CCC(=O)O)O1`, the “fold change (FC)” value was 2 in the data set with Hepatocyte and 1 to 1.2 in the data set on HEK293.
Turning to `COC(=O)CCc1oc(C)c(C)c1C(=O)OC`, the inhibition at 0.05 h, 10 µM was determined as 12% against CYP2D6 and 22% on CYP3A4. In addition, the figures for the metabolised at 0.5 h, 4 µM in [1] and in data set [2] were 0% and 16%, respectively. For the same compound, the “fold change (FC)” value is 0.8 with Hepatocyte and 1 to 1.1 with HEK293. On CYP2C9, the inhibition at 10 min, 10 µM came to 3%.
Consider `CCCc1oc(CCC(C)=O)c(C(C)=O)c1C`, for which the inhibition at 0.05 h, 10 µM at CYP2D6 stood at 0%; on CYP3A4, 21%. Besides, the results for the “fold change (FC)” value in the data set on Hepatocyte and in the data set with HEK293 were 0.3 and 0.9, respectively. Besides, the inhibition at 10 min, 10 µM against CYP2C9 is 0%.

Values taken from ChEMBL document CHEMBL4004837, “Synthesis and Characterization of Urofuranoic Acids: In Vivo Metabolism of 2-(2-Carboxyethyl)-4-methyl-5-propylfuran-3-carboxylic Acid (CMPF) and Effects on in Vitro Insulin Secretion” (J Med Chem, 2017).
